# Reference: ChEMBL document CHEMBL1129453, “3-amino-3,4-dihydro-2H-1-benzopyran derivatives as 5-HT1A receptor ligands and potential anxiolytic agents. 2. Synthesis and quantitative structure-activity relationship studies of spiro[pyrrolidine- and piperidine-2,3'(2'H)-benzopyrans]” (J Med Chem, 1996)
# Target: 5-hydroxytryptamine receptor 1B (Rattus norvegicus, UniProt P28564)
# Assay: Binding affinity to 5-HT1B receptors using rat cortex+striatum + globus pallidus,[3H]-5-OH-tryptamine, and serotonin for NSB
# How it was run: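 Membranes from rat cortex plus striatum plus globus pallidus; [3H]-5-OH-tryptamine as radioligand at roughly its KD; serotonin defines nonspecific binding. Competition binding; IC50 taken as concentration inhibiting 50% of specific binding.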
# Chain of 5-hydroxytryptamine receptor 1B (P28564 whole entry): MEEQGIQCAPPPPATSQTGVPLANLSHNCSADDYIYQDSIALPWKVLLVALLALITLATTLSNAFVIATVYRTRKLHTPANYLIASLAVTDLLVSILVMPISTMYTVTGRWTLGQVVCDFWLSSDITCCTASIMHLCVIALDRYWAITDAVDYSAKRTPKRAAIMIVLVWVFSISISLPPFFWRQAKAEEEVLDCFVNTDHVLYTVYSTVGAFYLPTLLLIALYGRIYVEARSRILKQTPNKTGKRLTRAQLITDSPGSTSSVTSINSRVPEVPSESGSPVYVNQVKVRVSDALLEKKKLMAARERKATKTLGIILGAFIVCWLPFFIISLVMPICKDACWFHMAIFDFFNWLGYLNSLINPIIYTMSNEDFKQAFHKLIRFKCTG
row,SMILES,IC50 [µM]
1,CCCN1CCCC12COc1ccccc1C2 (stereo not drawn),> 1000
2,O=C1CC2(CCCC2)CC(=O)N1CCCCN1CCCC12COc1ccccc1C2 (stereo not drawn),3.8
3,CCCN1CCCCC12COc1cccc(OC)c1C2 (stereo not drawn),69.1
4,COc1cccc2c1CC1(CCCCN1CCCCNS(=O)(=O)c1ccc(C)cc1)CO2 (stereo not drawn),51.1
5,CCCN1C(=O)CCC12COc1cccc(OC)c1C2 (stereo not drawn),> 100
6,COc1cccc2c1CC1(CCCN1)CO2 (stereo not drawn),4.4

# Target: not listed separately
# Assay: Displacement of [3H]raclopride from Dopamine receptor […] of calf striatum
# Set-up: species or system Bos taurus
# How it was run: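 Calf striatum; [3H]raclopride at about its KD; haloperidol for nonspecific binding. Competition assay reporting IC50 (50% inhibition of specific binding).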
row,SMILES,IC50 [µM]
1,CCCN1CCCCC12COc1cccc(OC)c1C2 (stereo not drawn),100
2,COc1cccc2c1CC1(CCCCN1CCCCNS(=O)(=O)c1ccc(C)cc1)CO2 (stereo not drawn),38

# Target: D(2) dopamine receptor (Bos taurus, UniProt P20288)
# Assay: Displacement of [3H]SDZ-205-501 from Dopamine receptor D2 in calf caudate nucleus.
# How it was run: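 Calf caudate nucleus; [3H]SDZ205-501 near its KD; butaclamol for nonspecific binding. Competition binding; IC50 for 50% inhibition of specific binding.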
# Chain of D(2) dopamine receptor (P20288 whole entry): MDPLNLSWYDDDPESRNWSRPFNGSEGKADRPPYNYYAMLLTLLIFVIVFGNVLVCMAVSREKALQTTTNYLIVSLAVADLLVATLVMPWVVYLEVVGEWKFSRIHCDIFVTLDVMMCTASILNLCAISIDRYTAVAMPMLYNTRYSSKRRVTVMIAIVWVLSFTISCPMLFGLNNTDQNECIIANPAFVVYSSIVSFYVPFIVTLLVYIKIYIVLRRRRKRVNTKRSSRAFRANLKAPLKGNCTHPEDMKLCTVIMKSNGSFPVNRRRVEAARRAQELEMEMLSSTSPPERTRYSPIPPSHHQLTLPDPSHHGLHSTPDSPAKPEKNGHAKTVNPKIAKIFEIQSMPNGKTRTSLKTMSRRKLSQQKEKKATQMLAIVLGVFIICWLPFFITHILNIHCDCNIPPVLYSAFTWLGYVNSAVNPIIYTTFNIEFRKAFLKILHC
row,SMILES,IC50 [µM]
1,CCCN1CCCCC12COc1cccc(OC)c1C2 (stereo not drawn),14.7
2,COc1cccc2c1CC1(CCCCN1CCCCNS(=O)(=O)c1ccc(C)cc1)CO2 (stereo not drawn),4.22

# Target: not listed separately
# Assay: Binding affinity to 5-hydroxytryptamine 2 receptor using calf frontal cortex, [3H]- ketanserin, and spiperone for NSB
# Set-up: species or system Bos taurus
# How it was run: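 Calf frontal cortex; [3H]ketanserin near its KD; nonspecific binding with spiperone. Competition binding; IC50 = concentration inhibiting 50% of specific binding.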
row,SMILES,IC50 [µM]
1,CCCN1CCCC12COc1ccccc1C2 (stereo not drawn),233
2,O=C1CC2(CCCC2)CC(=O)N1CCCCN1CCCC12COc1ccccc1C2 (stereo not drawn),5.95
3,CCCN1CCCCC12COc1cccc(OC)c1C2 (stereo not drawn),41.4
4,COc1cccc2c1CC1(CCCCN1CCCCNS(=O)(=O)c1ccc(C)cc1)CO2 (stereo not drawn),21.1
5,CCCN1C(=O)CCC12COc1cccc(OC)c1C2 (stereo not drawn),793
6,COc1cccc2c1CC1(CCCN1)CO2 (stereo not drawn),71.4

# Target: T1, 5-hydroxytryptamine receptor 1A (Rattus norvegicus, UniProt P19327)
# T1 sequence (P19327 whole entry): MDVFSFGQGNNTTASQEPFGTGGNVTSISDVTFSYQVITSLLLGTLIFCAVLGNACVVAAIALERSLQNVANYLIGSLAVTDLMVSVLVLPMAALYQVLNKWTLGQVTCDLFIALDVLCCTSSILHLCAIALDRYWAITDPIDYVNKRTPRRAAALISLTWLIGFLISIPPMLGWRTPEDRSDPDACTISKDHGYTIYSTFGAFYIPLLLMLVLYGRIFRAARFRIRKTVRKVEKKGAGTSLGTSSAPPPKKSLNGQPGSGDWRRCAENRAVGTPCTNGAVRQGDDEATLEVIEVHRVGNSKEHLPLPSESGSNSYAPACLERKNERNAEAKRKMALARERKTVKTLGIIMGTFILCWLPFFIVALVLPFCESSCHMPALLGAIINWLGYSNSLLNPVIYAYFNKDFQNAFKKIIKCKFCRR
# Assay: Binding affinity to 5-hydroxytryptamine 1A receptor in rat hippocampus membranes,3H-8-OH-DPAT and buspirone for nonspecific binding (NSB)
# Assay type: cell membranes
row,SMILES,IC50 [µM]
1,CCCN1CCCC12COc1ccccc1C2 (stereo not drawn),1.3
2,O=C1CC2(CCCC2)CC(=O)N1CCCCN1CCCC12COc1ccccc1C2 (stereo not drawn),0.178
3,CCCN1CCCCC12COc1cccc(OC)c1C2 (stereo not drawn),0.42
4,COc1cccc2c1CC1(CCCCN1CCCCNS(=O)(=O)c1ccc(C)cc1)CO2 (stereo not drawn),0.068
5,CCCN1C(=O)CCC12COc1cccc(OC)c1C2 (stereo not drawn),14.2
6,COc1cccc2c1CC1(CCCN1)CO2 (stereo not drawn),0.298

# Target: T2, Serotonin 3 receptor (5HT3) (Mus musculus, UniProt Q9JHJ5+P23979)
# T2 sequence (Q9JHJ5 whole entry): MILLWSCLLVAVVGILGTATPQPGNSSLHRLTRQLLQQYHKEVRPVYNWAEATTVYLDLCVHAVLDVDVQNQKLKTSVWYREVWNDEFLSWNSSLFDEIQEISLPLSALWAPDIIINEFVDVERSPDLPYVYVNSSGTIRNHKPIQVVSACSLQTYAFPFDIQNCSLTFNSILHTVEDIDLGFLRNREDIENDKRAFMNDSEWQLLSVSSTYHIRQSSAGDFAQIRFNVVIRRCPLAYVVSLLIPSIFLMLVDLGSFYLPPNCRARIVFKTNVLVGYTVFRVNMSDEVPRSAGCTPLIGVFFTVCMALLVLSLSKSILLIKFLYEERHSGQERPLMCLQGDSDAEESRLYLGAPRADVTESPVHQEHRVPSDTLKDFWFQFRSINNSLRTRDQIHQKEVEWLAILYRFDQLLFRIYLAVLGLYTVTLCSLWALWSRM
# T2 sequence (P23979 whole entry): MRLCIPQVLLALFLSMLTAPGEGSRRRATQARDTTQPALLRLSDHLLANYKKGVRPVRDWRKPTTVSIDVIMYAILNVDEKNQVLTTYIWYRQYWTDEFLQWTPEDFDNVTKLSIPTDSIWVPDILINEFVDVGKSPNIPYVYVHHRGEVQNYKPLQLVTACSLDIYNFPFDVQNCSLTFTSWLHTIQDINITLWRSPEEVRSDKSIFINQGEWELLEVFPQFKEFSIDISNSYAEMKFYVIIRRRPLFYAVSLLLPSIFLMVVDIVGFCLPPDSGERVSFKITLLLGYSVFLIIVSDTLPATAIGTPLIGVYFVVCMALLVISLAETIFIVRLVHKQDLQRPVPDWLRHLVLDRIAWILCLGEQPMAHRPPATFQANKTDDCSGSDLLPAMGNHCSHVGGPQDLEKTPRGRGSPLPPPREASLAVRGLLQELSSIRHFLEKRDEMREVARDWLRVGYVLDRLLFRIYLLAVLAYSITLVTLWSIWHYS
# Assay: Displacement of [3H]-BRC 36694 from 5-hydroxytryptamine 3 receptor in NG108-15 cells
# Assay type: cell-based
# How it was run: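 NG108-15 cells; [3H]-BRC 36694 at approximately its KD; ICS 205930 for nonspecific binding. Competition binding expressed as IC50 against specific binding.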
row,SMILES,IC50 [µM]
1,CCCN1CCCC12COc1ccccc1C2 (stereo not drawn),14.5
2,O=C1CC2(CCCC2)CC(=O)N1CCCCN1CCCC12COc1ccccc1C2 (stereo not drawn),12.5
3,CCCN1CCCCC12COc1cccc(OC)c1C2 (stereo not drawn),14.9
4,COc1cccc2c1CC1(CCCCN1CCCCNS(=O)(=O)c1ccc(C)cc1)CO2 (stereo not drawn),118
5,CCCN1C(=O)CCC12COc1cccc(OC)c1C2 (stereo not drawn),> 100
6,COc1cccc2c1CC1(CCCN1)CO2 (stereo not drawn),10.2
